Activity calls are given as the source filed them. The rule behind the calls is not given here.
Assays:
[1] = Inverse agonist activity at human cytomegalovirus US28 receptor transfected in HEK293T cells assessed as activation of MAPK signaling pathway after 20 to 24 hrs by luciferase-based Elk1 reporter gene assay; assay type: cell-based, Human betaherpesvirus 5, HEK-293T
Outline: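 HEK293T cells transiently co-transfected with Elk1 (0.1 μg), Luc (5 μg) and US28 vector (5 μg); 5 h later washed, seeded at 20,000 cells/well in DMEM, 1% FBS, 2 mM L-glutamine, 1% penicillin-streptomycin, 1% DMSO with compound; 37 °C, 5% CO2, 20–24 h; BrightGlo luminescence. 3–5 experiments in triplicate, pooled normalized sigmoid fits give EC50 and efficacy.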

CHO = assay: Cytotoxicity against CHO cells after 48 hrs by MTS assay; assay type: cell-based; settings: Cricetulus griseus
Outline: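 CHO cells plated at 10000 cells/mL and incubated overnight. Drug from DMSO stock added, final DMSO <1%. Incubated 48 h at 37 °C, 5% CO2, then MTS reagent for 4 h more. Absorbance read at 490 nm. Run in triplicate; IC50 taken from a plot of relative A490 vs drug concentration.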

[2] = Activation of MAPK signaling pathway in mock-transfected HEK293T cells at 10 uM after 20 to 24 hrs by luciferase-based Elk1 reporter gene assay relative to control; assay type: cell-based; settings: Homo sapiens, HEK-293T
Outline: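 HEK293T cells transiently transfected with 0.1 μg Elk1, 5 μg Luc and empty pcDNA3 (PathDetect trans Elk1 system). After 5 h, washed, seeded at 20,000 cells/well in DMEM, 1% FBS, 2 mM L-glutamine, 1% pen-strep, 1% DMSO. Compound at 10 μM; 37 °C, 5% CO2, 20−24 h. Bright-Glo luminescence; % effect = 100% × (treated/1% DMSO control luminescence) − 100%.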

[3] = Inverse agonist activity at human cytomegalovirus US28 receptor transfected in HEK293T cells assessed as activation of MAPK signaling pathway at 10 uM after 20 to 24 hrs by luciferase-based Elk1 reporter gene assay relative to control; assay type: cell-based; settings: Human betaherpesvirus 5, HEK-293T
Outline: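 HEK293T transiently transfected with 0.1 μg Elk1, 5 μg Luc and 5 μg US28 vector (PathDetect trans Elk1), reading US28-driven MAPK/Elk1 signaling. After 5 h, seeded 20,000 cells/well in DMEM, 1% FBS, 2 mM L-glutamine, 1% pen-strep, 1% DMSO with compound; 37 °C, 5% CO2, 20−24 h. Bright-Glo luciferase luminescence vs no-compound control. Triplicates, 3−5 experiments; curves normalized, pooled, fitted by nonlinear regression.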

[4] = Human betaherpesvirus 5, HEK-293T, read-out: EC50
[5] = Human betaherpesvirus 5, HEK-293T, read-out: pEC50 (converted)

Row | SMILES | EC50 ([1]; hek-293t) | IC50 (CHO) [µM] | Activity [2] [%] | Efficacy [3] [%] | EC50 [1, 4] [µM] | EC50 [1, 5] [µM] | Activity [3]
1 | COc1ccccc1/C=C/C(=O)c1c(O)cccc1OCc1ccccc1 | ND(toxic) |  |  |  |  |  | 
2 | COc1cc(OC)c(/C=C/C(=O)c2ccccc2O)cc1Br |  | 16.9 | 5 | -55 | 4.9 | 4.9 | 
3 | COc1ccc(Br)cc1-c1cc(=O)c2ccccc2o1 |  | > 100 | -17 | -55 | 8.1 | 8.13 | 
4 | COc1ccc(Br)cc1/C=C/C(=O)c1ccccc1O |  | 8.7 | -29 | -44 | 7.8 | 7.76 | 
5 | COc1ccc(C)cc1/C=C/C(=O)c1ccccc1O |  | 14.2 | -4 | 52 | 10 |  | 
6 | COc1ccc(Br)cc1/C=C/C(=O)c1c(O)cccc1OCc1ccccc1 | ND(toxic) | 8.1 |  |  |  |  | 
7 | COc1cc(Br)cc(/C=C/C(=O)c2ccccc2O)c1OC |  | 7.2 | -42 | -52 | 6.7 | 6.61 | 
8 | COc1ccc(Br)cc1-c1oc2cccc(OC)c2c(=O)c1O |  | 17.3 | -1 |  |  |  | inactive
9 | CCOc1ccc(Br)cc1/C=C/C(=O)c1ccccc1O |  | 7.2 | -3 | -88 | 5 | 5.01 | 
10 | COc1ccc(C)cc1-c1oc2ccccc2c(=O)c1O |  | 54.6 | 0 | -38 | 1.78 | 1.78 | 
11 | COc1ccc(Br)cc1C1CC(=O)c2ccccc2O1 (stereo unspecified) |  | 67.9 | -5 |  |  |  | inactive
12 | COc1ccc(I)cc1/C=C/C(=O)c1ccccc1O |  | 6.7 | 100 | -94 | 5.5 | 5.5 | 
13 | COc1cc(Br)cc(-c2oc3ccccc3c(=O)c2O)c1OC |  | > 100 | -28 |  |  |  | inactive
14 | COc1ccc(Cl)cc1-c1oc2ccccc2c(=O)c1O |  | 25 | 2 | -42 | 1.32 | 1.32 | 
15 | COc1ccccc1-c1cc(=O)c2c(O)cccc2o1 |  | > 100 | 2 |  |  |  | inactive
16 | COc1ccc(Br)cc1/C=C/C(=O)c1ccc2ccccc2c1O |  | 15.6 | 35 | -92 | 2.9 | 2.88 | 

Row | SMILES | EC50 ([1]; hek-293t) | IC50 (CHO) [µM] | Activity [2] [%] | Efficacy [3] [%] | EC50 [1, 4] [µM] | EC50 [1, 5] [µM] | Activity [3]
17 | CCOc1ccc(Cl)cc1/C=C/C(=O)c1ccccc1O |  | 6.8 | 33 | -76 | 6.4 | 6.46 | 
18 | COc1ccc(Br)cc1/C=C/C(=O)c1c(O)cccc1OC |  | 6.1 | 290 | -95 | 6 | 6.03 | 
19 | COc1ccc(Cl)cc1/C=C/C(=O)c1ccccc1O |  | 8.4 | -30 | -58 | 7.8 | 7.76 | 
20 | COc1ccc(Br)cc1-c1oc2ccccc2c(=O)c1O |  | 88.5 | -11 |  |  |  | inactive
21 | COc1ccccc1/C=C/C(=O)c1ccccc1O |  | 25.5 | 8 | 67 | 1.4 | 1.45 | 
22 | COc1ccccc1-c1oc2ccccc2c(=O)c1O |  | > 100 | -1 | -19 | 4.6 | 4.57 | 
23 | COc1cc(OC)c(-c2oc3ccccc3c(=O)c2O)cc1Br |  | 18.3 | -17 |  |  |  | inactive
24 | COc1ccccc1-c1cc(=O)c2c(OCc3ccccc3)cccc2o1 |  | 17.5 | -40 | -49 | 7.3 | 7.24 | 
25 | COc1ccc(Br)cc1-c1cc(=O)c2c(OCc3ccccc3)cccc2o1 |  | 96.6 | -3 | -89 | 3.5 | 3.47 | 
26 | CCOc1ccc(Br)cc1-c1oc2ccccc2c(=O)c1O |  | 13.5 | -31 | -41 | 0.8 | 0.832 | 
27 | COc1ccc(Br)cc1-c1cc(=O)c2c(O)cccc2o1 |  | 75.2 | -16 |  |  |  | inactive
28 | CCOc1ccc(Cl)cc1-c1oc2ccccc2c(=O)c1O |  | > 100 | -17 | -41 | 0.31 | 0.309 | 
29 | COc1ccccc1-c1cc(=O)c2ccccc2o1 |  | 64.8 | 3 |  |  |  | inactive
30 | COc1ccc(I)cc1-c1oc2ccccc2c(=O)c1O |  | 17.9 | -23 |  |  |  | inactive
31 | COc1ccc(Cl)cc1C1CC(=O)c2ccccc2O1 (stereo unspecified) |  |  | -14 |  |  |  | inactive
